From paper PMC8441110 (Computational and Structural Biotechnology Journal, 2021)
Where no end group is shown, it is not given here.

Experiments:
[1] = test system: Klebsiella pneumoniae (K. pneumoniae) (ATCC 43816); test: MIC/MBC determination; format: cell-based; details: 37 °C, 20 h; for MBC: 10 µl from MIC wells on MHA, no colony growth; for MIC: MHB, 5 × 10^5 CFU/ml, read at 550 nm
How it was run: (§1)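 Bacteria grown overnight at 37 °C in MHB and diluted to 5 × 10^5 CFU/ml. Peptide stocks in PBS, two-fold from 51200 µM to 100 µM, added 1 µl per 99 µl suspension. Norfloxacin (20 mg/l) was the positive control. After 20 h at 37 °C, OD 550 nm read; MIC = no apparent growth. For MBC, 10 µl from MIC and higher wells spotted on MHA, 37 °C 20 h; lowest without colonies.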

[2] = test system: Pseudomonas aeruginosa (P. aeruginosa) (ATCC 9027); test: MIC/MBC determination; format: cell-based; details: 37 °C, 20 h; for MBC: 10 µl from MIC wells on MHA, no colony growth; for MIC: MHB, 5 × 10^5 CFU/ml, read at 550 nm
How it was run: as §1

MRSA (ATCC BAA 1707) = test: MIC/MBC determination; format: cell-based, Methicillin-resistant Staphylococcus aureus; details: 37 °C, 20 h; for MBC: 10 µl from MIC wells on MHA, no colony growth; for MIC: MHB, 5 × 10^5 CFU/ml, read at 550 nm
How it was run: as §1

MRSA (BO38 V1S1 A) = test: MIC/MBC determination; format: cell-based, Methicillin-resistant Staphylococcus aureus; details: 37 °C, 20 h; for MBC: 10 µl from MIC wells on MHA, no colony growth; for MIC: MHB, 5 × 10^5 CFU/ml, read at 550 nm
How it was run: as §1

[3] = test system: Escherichia coli (E. coli) (ATCC 8739); test: MIC/MBC determination; format: cell-based; details: 37 °C, 20 h; for MBC: 10 µl from MIC wells on MHA, no colony growth; for MIC: MHB, 5 × 10^5 CFU/ml, read at 550 nm
How it was run: as §1

[4] = test system: Staphylococcus aureus (S. aureus) (NCTC 10788); test: MIC/MBC determination; format: cell-based; details: 37 °C, 20 h; for MBC: 10 µl from MIC wells on MHA, no colony growth; for MIC: MHB, 5 × 10^5 CFU/ml, read at 550 nm
How it was run: as §1

[5] = test system: Enterococcus faecium (E. faecium) (NTCC-12697); test: MIC/MBC determination; format: cell-based; details: 37 °C, 20 h; for MBC: 10 µl from MIC wells on MHA, no colony growth; for MIC: MHB, 5 × 10^5 CFU/ml, read at 550 nm
How it was run: as §1

MRSA (NCTC 12493) [6] = test: MIC/MBC determination; format: cell-based, Methicillin-resistant Staphylococcus aureus; details: 37 °C, 20 h; for MBC: 10 µl from MIC wells on MHA, no colony growth; for MIC: MHB, 5 × 10^5 CFU/ml, read at 550 nm
How it was run: as §1

MRSA (BO42 V2E1 A) = test: MIC/MBC determination; format: cell-based, Methicillin-resistant Staphylococcus aureus; details: 37 °C, 20 h; for MBC: 10 µl from MIC wells on MHA, no colony growth; for MIC: MHB, 5 × 10^5 CFU/ml, read at 550 nm
How it was run: as §1

MRSA (NCTC 12493) [7] = test: Condition sensitivity assay; format: cell-based, Methicillin-resistant Staphylococcus aureus
S. aureus (NCTC 10788) = test: Condition sensitivity assay; format: cell-based, Staphylococcus aureus
[8] = test system: human keratinocyte cell line HaCaT; test: Lactate dehydrogenase; format: cell-based; details: HaCaT cells, 100 μM peptide, 24 h, compared to the positive control
How it was run: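 Peptide added at 100 µM to 1 µM for 24 h. Lysis buffer gave maximum LDH; after 45 min, supernatant reacted 30 min dark at room temperature, then stopped. Absorbance read at 490 and 680 nm. Release expressed as percent of 1% Triton X-100, PBS negative; nine replicates from three experiments, mean ± SEM.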

Substance | MBC [1] [µM] | MIC [1] [µM] | MBC [2] [µM] | MIC [2] [µM] | MBC (MRSA (ATCC BAA 1707)) [µM] | MIC (MRSA (ATCC BAA 1707)) [µM] | MBC (MRSA (BO38 V1S1 A)) [µM] | MIC (MRSA (BO38 V1S1 A)) [µM] | MBC [3] [µM] | MIC [3] [µM] | MBC [4] [µM] | MIC [4] [µM] | MBC [5] [µM] | MIC [5] [µM] | MBC (MRSA (NCTC 12493) [6]) [µM] | MIC (MRSA (NCTC 12493) [6]) [µM] | MBC (MRSA (BO42 V2E1 A)) [µM] | MIC (MRSA (BO42 V2E1 A)) [µM] | MIC (MRSA (NCTC 12493) [7]; MHB with 6 μM NH4Cl) [µM] | MIC (MRSA (NCTC 12493) [7]; MHB with 1 mM MgCl2) [µM] | other results
GVIFNALK-NH2 [GV8] | > 512 | > 512 | > 512 | > 512 | > 512 | > 512 | > 512 | > 512 | > 512 | > 512 | > 512 | > 512 | > 512 | > 512 | > 512 | > 512 | > 512 | > 512 |  |  | 
GVIFNALKGVAK-NH2 [GV12] | > 512 | > 512 | > 512 | > 512 | > 512 | > 512 | > 512 | > 512 | > 512 | > 512 | > 512 | > 512 | > 512 | > 512 | > 512 | > 512 | > 512 | > 512 |  |  | 
GVIFNALKGVAKTVAAQLLK-NH2 [GV20] | 64 | 32 | 64 | 32 | 32 | 16 | 32 | 16 | 32 | 8 | 8 | 4 | 64 | 16 | 8 | 8 | 64 | 32 | 8 | 8 | MIC (MRSA (NCTC 12493) [7]; MHB with 2.5 mM CaCl2): 16 µM; MIC (MRSA (NCTC 12493) [7]; MHB with 4 mM FeCl3): 8 µM; MIC (MRSA (NCTC 12493) [7]; MHB with 4.5 mM KCl): 16 µM; MIC (MRSA (NCTC 12493) [7]; MHB with 8 mM ZnCl2): 8 µM; MIC (MRSA (NCTC 12493) [7]; MHB with 150 mM NaCl): 8 µM; MIC (MRSA (NCTC 12493) [7]; MHB with 10% horse serum): 16 µM; MIC (MRSA (NCTC 12493) [7]; PBS (no added salt)): 8 µM; MIC (S. aureus (NCTC 10788); MHB with 6 μM NH4Cl): 4 µM; MIC (S. aureus (NCTC 10788); MHB with 1 mM MgCl2): 4 µM; MIC (S. aureus (NCTC 10788); MHB with 2.5 mM CaCl2): 4 µM; MIC (S. aureus (NCTC 10788); MHB with 4 mM FeCl3): 4 µM; MIC (S. aureus (NCTC 10788); MHB with 4.5 mM KCl): 8 µM; MIC (S. aureus (NCTC 10788); MHB with 8 mM ZnCl2): 4 µM; MIC (S. aureus (NCTC 10788); MHB with 150 mM NaCl): 4 µM; MIC (S. aureus (NCTC 10788); MHB with 10% horse serum): 8 µM; MIC (S. aureus (NCTC 10788); PBS (no added salt)): 4 µM
GVIFNALKGVAKTVAAQLLKK-NH2 [GV21] | 16 | 16 | 16 | 16 | 8 | 4 | 8 | 8 | 8 | 4 | 4 | 2 | 8 | 4 | 4 | 4 | 16 | 8 | 4 | 4 | LDH release rate (maximum) [8]: 22.36%; MIC (MRSA (NCTC 12493) [7]; MHB with 2.5 mM CaCl2): 4 µM; MIC (MRSA (NCTC 12493) [7]; MHB with 4 mM FeCl3): 4 µM; MIC (MRSA (NCTC 12493) [7]; MHB with 4.5 mM KCl): 4 µM; MIC (MRSA (NCTC 12493) [7]; MHB with 8 mM ZnCl2): 4 µM; MIC (MRSA (NCTC 12493) [7]; MHB with 150 mM NaCl): 4 µM; MIC (MRSA (NCTC 12493) [7]; MHB with 10% horse serum): 4 µM; MIC (MRSA (NCTC 12493) [7]; PBS (no added salt)): 4 µM; MIC (S. aureus (NCTC 10788); MHB with 6 μM NH4Cl): 2 µM; MIC (S. aureus (NCTC 10788); MHB with 1 mM MgCl2): 2 µM; MIC (S. aureus (NCTC 10788); MHB with 2.5 mM CaCl2): 2 µM; MIC (S. aureus (NCTC 10788); MHB with 4 mM FeCl3): 2 µM; MIC (S. aureus (NCTC 10788); MHB with 4.5 mM KCl): 2 µM; MIC (S. aureus (NCTC 10788); MHB with 8 mM ZnCl2): 2 µM; MIC (S. aureus (NCTC 10788); MHB with 150 mM NaCl): 2 µM; MIC (S. aureus (NCTC 10788); MHB with 10% horse serum): 2 µM; MIC (S. aureus (NCTC 10788); PBS (no added salt)): 2 µM
GVIFNALKGVAKTVAAQLLKKAR-NH2 [GV23] | 64 | 32 | 16 | 16 | 8 | 8 | 8 | 2 | 8 | 4 | 16 | 2 | 16 | 16 | 2 | 2 | 8 | 8 | 4 | 4 | MIC (MRSA (NCTC 12493) [7]; MHB with 2.5 mM CaCl2): 2 µM; MIC (MRSA (NCTC 12493) [7]; MHB with 4 mM FeCl3): 2 µM; MIC (MRSA (NCTC 12493) [7]; MHB with 4.5 mM KCl): 2 µM; MIC (MRSA (NCTC 12493) [7]; MHB with 8 mM ZnCl2): 2 µM; MIC (MRSA (NCTC 12493) [7]; MHB with 150 mM NaCl): 2 µM; MIC (MRSA (NCTC 12493) [7]; MHB with 10% horse serum): 2 µM; MIC (MRSA (NCTC 12493) [7]; PBS (no added salt)): 2 µM; MIC (S. aureus (NCTC 10788); MHB with 6 μM NH4Cl): 2 µM; MIC (S. aureus (NCTC 10788); MHB with 1 mM MgCl2): 2 µM; MIC (S. aureus (NCTC 10788); MHB with 2.5 mM CaCl2): 2 µM; MIC (S. aureus (NCTC 10788); MHB with 4 mM FeCl3): 2 µM; MIC (S. aureus (NCTC 10788); MHB with 4.5 mM KCl): 2 µM; MIC (S. aureus (NCTC 10788); MHB with 8 mM ZnCl2): 2 µM; MIC (S. aureus (NCTC 10788); MHB with 150 mM NaCl): 2 µM; MIC (S. aureus (NCTC 10788); MHB with 10% horse serum): 2 µM; MIC (S. aureus (NCTC 10788); PBS (no added salt)): 2 µM
TVAAQLLKKAR-NH2 [GV11] | > 512 | > 512 | > 512 | > 512 | > 512 | > 512 | > 512 | > 512 | > 512 | > 512 | > 512 | > 512 | > 512 | > 512 | > 512 | > 512 | > 512 | > 512 |  |  | 
